Key:
[1] = molecular target: T1, 3-hydroxy-3-methylglutaryl-coenzyme A reductase (Rattus norvegicus, UniProt P51639); experiment: In vitro inhibition of HMG-CoA reductase in solubilized rat liver.
T1 sequence (P51639 whole entry): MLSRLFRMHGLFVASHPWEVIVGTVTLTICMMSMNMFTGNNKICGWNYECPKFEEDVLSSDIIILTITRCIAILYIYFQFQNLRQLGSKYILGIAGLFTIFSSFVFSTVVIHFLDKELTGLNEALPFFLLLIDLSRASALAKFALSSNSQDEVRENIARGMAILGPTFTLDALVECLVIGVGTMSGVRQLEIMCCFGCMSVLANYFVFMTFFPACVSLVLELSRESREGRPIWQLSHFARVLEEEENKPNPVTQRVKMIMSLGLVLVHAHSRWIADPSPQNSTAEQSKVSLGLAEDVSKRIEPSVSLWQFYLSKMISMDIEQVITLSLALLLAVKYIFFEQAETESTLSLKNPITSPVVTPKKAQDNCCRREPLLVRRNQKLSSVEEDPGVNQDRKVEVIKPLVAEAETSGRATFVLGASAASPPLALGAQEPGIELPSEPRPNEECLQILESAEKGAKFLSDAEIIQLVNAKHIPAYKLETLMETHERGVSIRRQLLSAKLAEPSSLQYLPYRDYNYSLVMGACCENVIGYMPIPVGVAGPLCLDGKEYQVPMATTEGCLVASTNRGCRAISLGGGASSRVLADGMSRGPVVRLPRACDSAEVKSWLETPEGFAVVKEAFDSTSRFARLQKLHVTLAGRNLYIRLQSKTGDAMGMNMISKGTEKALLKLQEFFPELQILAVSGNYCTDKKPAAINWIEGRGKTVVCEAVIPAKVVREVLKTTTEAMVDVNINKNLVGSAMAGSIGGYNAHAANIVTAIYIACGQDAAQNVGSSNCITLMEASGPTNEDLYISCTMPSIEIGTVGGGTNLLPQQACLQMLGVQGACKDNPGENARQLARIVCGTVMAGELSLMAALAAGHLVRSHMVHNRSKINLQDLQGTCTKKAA

[2] = molecular target: T2, 3-hydroxy-3-methylglutaryl-coenzyme A reductase (Rattus norvegicus) (UniProt P51639); experiment: (§1) Inhibition of HMG-CoA reductase compared to mevinolin.
T2 sequence (whole entry): T1 sequence (P51639 whole entry)
Outline: (§2)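 Solubilized, partially purified rat liver HMG-CoA reductase. IC50 from four or five inhibitor concentrations. Relative potency compared IC50 with mevinolin (set to 100), corrected for molecular weight.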

[3] = molecular target: T3, 3-hydroxy-3-methylglutaryl-coenzyme A reductase (Homo sapiens, UniProt P04035); experiment: Inhibition of the incorporation of sodium [14C]acetate into cholesterol in HEP G2 cells.; type: functional, cell-based, HepG2
T3 sequence (P04035 whole entry): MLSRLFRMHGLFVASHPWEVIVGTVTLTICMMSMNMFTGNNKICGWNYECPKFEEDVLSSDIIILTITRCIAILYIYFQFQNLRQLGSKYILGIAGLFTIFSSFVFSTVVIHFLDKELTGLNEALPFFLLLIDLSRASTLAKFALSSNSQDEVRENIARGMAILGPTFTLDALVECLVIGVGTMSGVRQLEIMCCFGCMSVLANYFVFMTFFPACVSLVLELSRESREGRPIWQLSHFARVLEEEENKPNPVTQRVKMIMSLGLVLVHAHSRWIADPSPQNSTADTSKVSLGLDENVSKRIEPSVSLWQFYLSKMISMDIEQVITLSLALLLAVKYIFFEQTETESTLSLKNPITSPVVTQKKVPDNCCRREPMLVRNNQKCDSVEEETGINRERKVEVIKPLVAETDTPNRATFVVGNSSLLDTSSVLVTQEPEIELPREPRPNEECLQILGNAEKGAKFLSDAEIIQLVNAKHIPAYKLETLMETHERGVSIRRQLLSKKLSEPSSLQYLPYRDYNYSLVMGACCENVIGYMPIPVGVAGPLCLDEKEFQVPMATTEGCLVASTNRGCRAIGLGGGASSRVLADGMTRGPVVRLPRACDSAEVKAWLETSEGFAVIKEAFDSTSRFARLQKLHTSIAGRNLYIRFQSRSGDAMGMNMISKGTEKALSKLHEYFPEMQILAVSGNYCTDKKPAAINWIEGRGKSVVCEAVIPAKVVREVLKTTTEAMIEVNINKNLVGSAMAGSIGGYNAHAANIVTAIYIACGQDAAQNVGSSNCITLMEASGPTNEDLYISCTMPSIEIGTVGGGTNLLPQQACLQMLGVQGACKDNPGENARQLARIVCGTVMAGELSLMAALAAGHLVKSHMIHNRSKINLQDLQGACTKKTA

[4] = molecular target: T4, 3-hydroxy-3-methylglutaryl-coenzyme A reductase (Homo sapiens) (UniProt P04035); experiment: as §1; type: functional; outline: as §2
T4 sequence (whole entry): T3 sequence (P04035 whole entry)

[5] = molecular target: T1, 3-hydroxy-3-methylglutaryl-coenzyme A reductase; experiment: In vitro inhibition of solubilized HMG-CoA reductase in rat liver.
Sus scrofa = organism: Sus scrofa; experiment: In vitro inhibition of Cu2+ catalyzed LDL oxidation; type: functional
Outline: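 Porcine plasma LDL isolated by sequential ultracentrifugation (density 1.019-1.063 g/mL), dialysed against PBS pH 7.4, then diluted to 0.1 mg/mL protein. Preincubated 1 h at 37 °C under N2 with compound in ethanol. Oxidised with 5 μM Cu2+ for 2 h at 37 °C in air. Fluorescence read at ex 365/em 430 nm.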

Rattus norvegicus = organism: Rattus norvegicus; experiment: Compound was tested for inhibition of microsomal lipid peroxidation and the potency relative to terbufucine was determined; type: functional
Outline: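 Rat liver microsomes in 50 mM Tris-HCl pH 7.4 with 100 mM KCl and 6.0 mM MgCl2, final protein 0.4 mg/mL. Peroxidation was started with ADP (2 mM)/FeCl3 (10 μM) plus an NADPH-regenerating system. Incubation 30 min at 37 °C with shaking. Thiobarbituric acid reactive substances were read at 535 nm.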

| SMILES | IC50 [1] | Relative potency [2] | also measured |
| --- | --- | --- | --- |
| O=C(O)C[C@H](O)CC(O)COc1c(CCCOc2ccc(F)cc2)cc(Cl)cc1C1CCCC1 (stereo partly specified) | > 1000 nM | < 1 |  |
| CCC(C)(C)OC(=O)C(c1cc(C)cc(C)c1OCC(O)C[C@@H](O)CC(=O)O)C1CCCCC1 (stereo in doubt; 11s) [listing 1 of 2 here] | 500 nM |  | IC50 [3]: 1700 nM |
| CCC(C)(C)C(=O)NC(c1cc(C)cc(C)c1OCC(O)C[C@@H](O)CC(=O)O)C1CCCCC1 (stereo in doubt; 11x) [listing 1 of 2 here] |  |  | Relative potency [4]: < 1 |
| O=C(O)C[C@H](O)CC(O)COc1c(Cl)cc(Cl)cc1C(=O)C1CCCCC1 (stereo partly specified) | 190 nM | 4 |  |
| CC(C)c1c(CCC(O)C[C@@H](O)CC(=O)O)c(-c2ccc(F)cc2)cn1-c1ccccc1 (stereo partly specified) |  |  | IC50 [5]: 3 nM |
| Cc1c(OCC(O)C[C@@H](O)CC(=O)O)c(-c2ccc(F)cc2)nc2ccccc12 (stereo partly specified) | 1000 nM | 1 | IC50 [3]: > 5000 nM; Relative potency [4]: < 1 |
| Cc1c(CCC(O)C[C@@H](O)CC(=O)O)c(-c2ccc(F)cc2)cn1-c1ccccc1 (stereo partly specified) |  |  | IC50 [5]: 35 nM |
| Cc1cc(C)c(OCC(O)C[C@@H](O)CC(=O)O)c(C(C)c2ccc(F)cc2)c1 (stereo partly specified) | 160 nM |  |  |
| CC(C)c1cc(-c2ccccc2)cc(CC2CCCCC2)c1OCC(O)C[C@@H](O)CC(=O)O (stereo partly specified) | 400 nM | 2 | IC50 [3]: 100 nM; Relative potency [4]: 50 |
| Cc1cccc(CCCOc2ccc(F)cc2)c1OCC(O)C[C@@H](O)CC(=O)O (stereo partly specified) | 250 nM | 3 |  |
| CC(C)c1c(OCC(O)C[C@@H](O)CC(=O)O)c(C(c2ccc(F)cc2)c2ccc(F)cc2)cc2ccccc12 (stereo partly specified) | 380 nM | 2 | IC50 [3]: 3500 nM; Relative potency [4]: 2 |
| CC(C)c1cc(-c2ccccc2)nc(-c2ccc(F)cc2)c1/C=C/[C@@H](O)C[C@@H](O)CC(=O)O |  |  | IC50 [5]: 3 nM |
| CCC(C)(C)OC(=O)C(c1cc(C)cc(C)c1OCC(O)C[C@@H](O)CC(=O)O)C1CCCCC1 (stereo in doubt; 11r) [listing 1 of 2 here] |  | 12 | Relative potency [4]: < 1 |
| Cc1nc2ccccc2c(-c2ccccc2)c1OCC(O)C[C@@H](O)CC(=O)O (stereo partly specified) | > 1000 nM | < 1 | IC50 [3]: > 5000 nM; Relative potency [4]: < 1 |
| O=C(O)C[C@H](O)CC(O)COc1cc(OCc2ccc(F)cc2)c(Cl)cc1Cl (stereo partly specified) | 260 nM | 3 |  |
| Cc1cc(C(c2ccc(F)c(C)c2)c2cc(Cl)cc(Cl)c2OCC(O)C[C@@H](O)CC(=O)O)ccc1F (stereo partly specified) | 1000 nM |  |  |
| O=C(O)C[C@H](O)C[C@H](O)/C=C/c1c(Cl)cc(Cl)cc1-c1ccc(F)cc1 |  |  | IC50 [5]: 4.5 nM |
| Cc1c(OCC(O)C[C@@H](O)CC(=O)O)c(C(c2ccc(F)cc2)c2ccc(F)cc2)cc2ccccc12 (stereo partly specified) | 900 nM |  | IC50 [3]: 20000 nM; Relative potency [4]: < 1 |
| Cc1cc(C)c(OCC2C[C@@H](O)CC(=O)O2)c(C(Cl)C2CCCCC2)c1 (stereo partly specified) | > 1000 nM |  | IC50 [3]: 6500 nM; Relative potency [4]: < 1 |
| CCC(C)(C)C(=O)NC(c1cc(C)cc(C)c1OCC(O)C[C@@H](O)CC(=O)O)C1CCCCC1 (stereo in doubt; 11w) [listing 1 of 2 here] | 320 nM |  | IC50 [3]: 15000 nM |
| O=C(O)C[C@H](O)CC(O)COc1c(Cl)cc(Cl)cc1-c1ccccc1 (stereo partly specified) | 190 nM | 5 |  |
| O=C(O)C[C@H](O)CC(O)COc1c(CCCOc2ccc(F)cc2)cccc1C1CCCC1 (stereo partly specified) | > 1000 nM | < 1 |  |
| CCC(C)(C)C(=O)NC(c1cc(C)cc(C)c1OCC(O)C[C@@H](O)CC(=O)O)C1CCCCC1 (stereo in doubt; 11x) [listing 2 of 2 here] | 470 nM |  | IC50 [3]: 10000 nM |
| CC(C)(C)c1cc(C(C(=O)O)c2cc(C(C)(C)C)c(O)c(C(C)(C)C)c2)cc(C(C)(C)C)c1O [TERBUFICIN] |  |  | IC50 (Sus scrofa): 110 nM; Relative potency (Rattus norvegicus): 100 |
| CCC(C)(C)C(=O)NC(c1cc(C)cc(C)c1OCC(O)C[C@@H](O)CC(=O)O)C1CCCCC1 (stereo in doubt; 11w) [listing 2 of 2 here] |  | 2 | Relative potency [4]: < 1 |
| CCC(C)(C)OC(=O)C(c1cc(C)cc(C)c1OCC(O)C[C@@H](O)CC(=O)O)C1CCCCC1 (stereo in doubt; 11s) [listing 2 of 2 here] |  |  | Relative potency [4]: 3 |
| O=C(O)C[C@H](O)CC(O)COc1c(Cl)cc(Cl)cc1C(c1ccc(F)cc1)c1ccc(F)cc1 (stereo in doubt; 11pp) | 950 nM |  |  |
| O=C(O)C[C@H](O)CC(O)COc1c(Cl)cc(Cl)cc1C(CCOc1ccc(F)cc1)c1ccc(F)cc1 (stereo partly specified) | 150 nM | 4 |  |
| Cc1cc(Cl)c(OCC(O)C[C@@H](O)CC(=O)O)c(C(c2ccc(F)c(C)c2)c2ccc(F)c(C)c2)c1 (stereo partly specified) | 270 nM |  |  |
| Cc1cc(C)c(OCC(O)C[C@@H](O)CC(=O)O)c(C(CC(C)C)c2ccc(F)cc2)c1 (stereo partly specified) | 140 nM |  |  |

Further compounds by falling IC50 [1], results first:

| IC50 [1] | Relative potency [2] | SMILES | also measured |
| --- | --- | --- | --- |
| 100 nM |  | COc1ccc(C(c2ccc(F)cc2)c2cc(C)cc(C)c2OCC(O)C[C@@H](O)CC(=O)O)cc1 (stereo partly specified) |  |
| 100 nM | 9 | Cc1cc(C)c(OCC(O)C[C@@H](O)CC(=O)O)c(CC2CCCCC2)c1 (stereo partly specified) |  |
| 95 nM | 9 | O=C(O)C[C@H](O)CC(O)COc1c(Cl)cc(Cl)cc1C(F)=C1CCCCC1 (stereo partly specified) |  |
| 95 nM | 8 | Cc1cc(C)c(OCC(O)C[C@@H](O)CC(=O)O)c(C(c2ccc(F)cc2)C2CCCCC2)c1 (stereo partly specified) |  |
| 90 nM |  | Cc1cc(C)c(OCC(O)C[C@@H](O)CC(=O)O)c(C(c2ccc(F)cc2)c2cccc(C(F)(F)F)c2)c1 (stereo partly specified) |  |
| 85 nM |  | O=C(O)C[C@H](O)CC(O)COc1c(Cl)cc(Cl)cc1C(F)(F)C1CCCCC1 (stereo partly specified) | IC50 [3]: 2500 nM; Relative potency [4]: 2 |
| 80 nM | 10 | Cc1cc(Cl)cc(CCCOc2ccc(F)cc2)c1OCC(O)C[C@@H](O)CC(=O)O (stereo partly specified) |  |
| 75 nM | 12 | Cc1cc(Cl)cc(CC2CCCCC2)c1OCC(O)C[C@@H](O)CC(=O)O (stereo partly specified) |  |
| 70 nM |  | Cc1cc(Cl)cc(C(c2ccc(F)cc2)c2ccc(F)cc2)c1OCC(O)C[C@@H](O)CC(=O)O (stereo partly specified) |  |
| 70 nM |  | Cc1cc(C)c(OCC(O)C[C@@H](O)CC(=O)O)c(C(c2ccc(F)cc2)c2ccc(F)cc2)c1 (stereo partly specified) |  |
| 60 nM |  | CCC(C)(C)OC(=O)C(c1cc(C)cc(C)c1OCC(O)C[C@@H](O)CC(=O)O)C1CCCCC1 (stereo in doubt; 11r) [listing 2 of 2 here] | IC50 [3]: 12000 nM |
| 50 nM | 15 | Cc1cc(Cl)cc(CCCOc2ccc(Cl)cc2)c1OCC(O)C[C@@H](O)CC(=O)O (stereo partly specified) |  |
| 50 nM | 16 | CC(C)c1c(OCC(O)C[C@@H](O)CC(=O)O)c(-c2ccc(F)cc2)nc2ccccc12 (stereo partly specified) | IC50 [3]: 250 nM; Relative potency [4]: 20 |
| 27 nM | 31 | O=C(O)C[C@H](O)CC(O)COc1c(Cl)cc(Cl)cc1CC1CCCCC1 (stereo partly specified) |  |
